Measurements reported in ChEMBL document CHEMBL1133529, “Solid-phase synthesis and biological evaluation of a combinatorial library of philanthotoxin analogues” (J Med Chem, 2000).

What was measured:
[1] = biological target: T1, Acetylcholine receptor; alpha1/beta1/delta/gamma (Homo sapiens, UniProt P02708+P07510+P11230+Q07001); experiment: Antagonist activity at human muscle-type nAChR (embryonic muscle) expressed in TE671 cells; (end value).; type: functional, cell-based, TE-671
Method in brief: (§1)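 Whole-cell patch clamp of TE671 cells (embryonic muscle-type nAChR) at 17-23 °C. Pipette: 140 mM CsCl, 1 mM CaCl2, 11 mM EDTA, 5 mM HEPES pH 7.2. Compound co-applied with 10 µM acetylcholine as 1-s pulses ≥30 s apart; IC50 from peak and end currents.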

[2] = Tested for antagonist activity on non-NMDAR expressed in Xenopus Oocytes from rat brain mRNA.; type: functional, cell-based
Method in brief: (§2)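 Xenopus laevis oocytes injected with rat brain RNA, kept at 18 °C ≥3 days, voltage-clamped at -80 mV. Bath saline: 120 mM NaCl, 2 mM KCl, 1.8 mM CaCl2, 10 mM HEPES pH 7.5. 100 µM kainic acid perfused 120 s, antagonist co-applied 40-80 s. IC50 from decrease of kainate-evoked current.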

[3] = biological target: T1, Acetylcholine receptor; alpha1/beta1/delta/gamma; experiment: Antagonist activity at human muscle-type nAChR (embryonic muscle) expressed in TE671 cells; (peak value).; type: functional, cell-based, TE-671; method in brief: as §1
[4] = Tested for antagonist activity on non-NMDAR (expressed in Xenopus Oocytes) from rat brain mRNA.; type: functional, cell-based; method in brief: as §2

T1 sequence (P02708 whole entry): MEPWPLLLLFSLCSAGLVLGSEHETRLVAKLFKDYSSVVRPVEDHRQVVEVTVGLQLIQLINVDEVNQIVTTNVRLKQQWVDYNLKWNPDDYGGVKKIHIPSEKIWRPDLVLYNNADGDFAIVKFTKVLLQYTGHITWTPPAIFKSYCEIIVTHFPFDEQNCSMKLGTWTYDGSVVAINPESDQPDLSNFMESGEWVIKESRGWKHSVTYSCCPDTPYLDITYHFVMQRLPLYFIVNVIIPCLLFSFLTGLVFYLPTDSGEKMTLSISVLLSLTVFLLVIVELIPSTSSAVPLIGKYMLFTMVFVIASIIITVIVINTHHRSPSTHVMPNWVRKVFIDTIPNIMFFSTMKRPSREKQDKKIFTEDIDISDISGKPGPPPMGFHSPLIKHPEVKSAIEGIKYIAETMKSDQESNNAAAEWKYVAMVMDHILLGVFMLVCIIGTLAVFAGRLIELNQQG
T1 sequence (P07510 whole entry): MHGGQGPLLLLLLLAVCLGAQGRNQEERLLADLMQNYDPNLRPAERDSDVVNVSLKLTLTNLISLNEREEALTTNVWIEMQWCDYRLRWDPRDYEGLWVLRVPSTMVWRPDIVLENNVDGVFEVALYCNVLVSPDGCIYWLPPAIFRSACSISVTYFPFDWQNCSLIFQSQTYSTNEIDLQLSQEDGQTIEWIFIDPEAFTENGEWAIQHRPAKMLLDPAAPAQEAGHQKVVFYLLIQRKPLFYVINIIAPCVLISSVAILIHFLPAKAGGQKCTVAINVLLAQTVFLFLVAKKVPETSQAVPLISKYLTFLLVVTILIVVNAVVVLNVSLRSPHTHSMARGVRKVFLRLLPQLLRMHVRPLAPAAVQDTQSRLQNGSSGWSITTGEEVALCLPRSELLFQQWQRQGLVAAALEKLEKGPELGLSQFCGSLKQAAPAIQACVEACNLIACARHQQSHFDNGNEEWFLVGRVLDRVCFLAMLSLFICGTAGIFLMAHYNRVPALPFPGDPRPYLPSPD
T1 sequence (P11230 whole entry): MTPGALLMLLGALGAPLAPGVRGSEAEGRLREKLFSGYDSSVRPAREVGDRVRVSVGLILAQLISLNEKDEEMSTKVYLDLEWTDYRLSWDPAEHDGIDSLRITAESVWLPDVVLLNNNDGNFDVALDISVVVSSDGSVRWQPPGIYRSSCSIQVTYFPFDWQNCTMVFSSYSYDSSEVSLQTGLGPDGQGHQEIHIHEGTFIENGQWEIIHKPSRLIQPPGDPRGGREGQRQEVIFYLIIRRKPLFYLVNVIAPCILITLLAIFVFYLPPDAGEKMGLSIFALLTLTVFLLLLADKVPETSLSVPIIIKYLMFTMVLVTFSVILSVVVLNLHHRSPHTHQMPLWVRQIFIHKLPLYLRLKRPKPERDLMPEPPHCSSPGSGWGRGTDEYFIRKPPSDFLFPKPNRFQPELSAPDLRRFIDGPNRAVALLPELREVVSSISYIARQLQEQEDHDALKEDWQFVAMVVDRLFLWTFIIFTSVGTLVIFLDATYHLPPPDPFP
T1 sequence (Q07001 whole entry): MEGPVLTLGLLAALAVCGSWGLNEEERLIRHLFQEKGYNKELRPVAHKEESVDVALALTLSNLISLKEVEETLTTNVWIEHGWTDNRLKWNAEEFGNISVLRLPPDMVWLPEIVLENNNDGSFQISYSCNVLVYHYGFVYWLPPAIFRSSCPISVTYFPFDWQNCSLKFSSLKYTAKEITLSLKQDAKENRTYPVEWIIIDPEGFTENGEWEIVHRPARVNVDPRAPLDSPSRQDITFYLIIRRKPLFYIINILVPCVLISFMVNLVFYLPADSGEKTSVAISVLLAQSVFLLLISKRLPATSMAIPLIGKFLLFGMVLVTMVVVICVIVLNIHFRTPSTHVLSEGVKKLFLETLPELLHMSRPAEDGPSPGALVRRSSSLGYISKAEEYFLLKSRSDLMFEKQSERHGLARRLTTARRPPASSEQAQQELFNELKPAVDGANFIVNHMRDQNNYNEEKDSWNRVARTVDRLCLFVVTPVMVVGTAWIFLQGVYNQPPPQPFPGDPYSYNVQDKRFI

Structure (SMILES)	IC50 [1] [µM]	IC50 [2] [µM]	IC50 [3] [µM]	IC50 [4] [µM]
NCCCNCCCCNCCCNC(=O)[C@H](Cc1ccc(O)cc1)NC(=O)Cc1ccccc1	22.3	0.015	249	
NCCCNCCCCNCCCNC(=O)[C@H](Cc1ccc(O)cc1)NC(=O)CC1CCCCC1	13.2	0.18	86.9	
NCCCOCCCCOCCCNC(=O)[C@H](Cc1ccc(O)cc1)NC(=O)Cc1ccccc1	12.6		35	
NCCCOCCCCOCCCNC(=O)[C@H](Cc1ccc(O)cc1)NC(=O)CC1CCCCC1	5.69		25.9	
NCCCCCCCCCCCCNC(=O)[C@H](Cc1ccc(O)cc1)NC(=O)CC1CCCCC1	151		> 1000	
NCCCCCCCCCCCCNC(=O)[C@H](Cc1ccc(O)cc1)NC(=O)Cc1ccccc1	17.2		388	
NCCCNCCCCNCCCNC(=O)[C@H](Cc1cccc(O)c1)NC(=O)Cc1ccccc1	10.1		98.2	
NCCCCCCCCCCCCNC(=O)[C@H](Cc1cccc(O)c1)NC(=O)Cc1ccccc1	8.05		105	
NCCCOCCCCOCCCNC(=O)[C@H](Cc1cccc(O)c1)NC(=O)Cc1ccccc1	25.3		50.9	
CCCC(=O)N[C@@H](Cc1ccc(O)cc1)C(=O)NCCCOCCCCOCCCN	10.9		72.7	> 100
CCCC(=O)N[C@@H](Cc1ccc(O)cc1)C(=O)NCCCCCCCCCCCCN	0.79		15.1	> 100
CCCC(=O)N[C@@H](Cc1cccc(O)c1)C(=O)NCCCOCCCCOCCCN	42.6		110	
NCCCNCCCCNCCCNC(=O)[C@H](Cc1cccc(O)c1)NC(=O)CC1CCCCC1	5.33		59.8	
NCCCOCCCCOCCCNC(=O)[C@H](Cc1cccc(O)c1)NC(=O)CC1CCCCC1	4.47		30.7	
CCCC(=O)N[C@@H](Cc1cccc(O)c1)C(=O)NCCCCCCCCCCCCN	2.43		104	
CCCC(=O)N[C@@H](Cc1cccc(O)c1)C(=O)NCCCNCCCCNCCCN	117		> 1000	
CCCC(=O)N[C@@H](Cc1ccc(O)cc1)C(=O)NCCCNCCCCNCCCN [PHILANTHOTOXIN 343]	11.8		56.7	0.75
